Source: ChEMBL document CHEMBL3994613, “Diaryltriazenes as antibacterial agents against methicillin resistant Staphylococcus aureus (MRSA) and Mycobacterium smegmatis” (Eur J Med Chem, 2017)
In brackets after ≈: the same amount, converted by molar mass.

How the values were obtained:
[1] = tested on: Mycolicibacterium smegmatis; assay: Antimycobacterial activity against Mycobacterium smegmatis MC2 155 after 94 to 98 hrs by microdilution method; format: functional; settings: str. MC2 155
Method in brief: (§1)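 Microdilution in TSB broth. Inoculum from colonies grown 96 h on TSA, final 1×10^5 CFU/mL, aerobic 94–98 h at 37 °C, growth read on a plate reader, at least duplicate.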

[2] = tested on: Mycolicibacterium smegmatis; assay: Bactericidal activity against Mycobacterium smegmatis MC2 155 after 96 hrs by microdilution method; format: functional; settings: str. MC2 155, 96 h; method in brief: as §1
Staphylococcus aureus [3] = assay: Antibacterial activity against methicillin-resistant Staphylococcus aureus USA300 after 18 to 20 hrs by microdilution method; format: functional
Method in brief: (§2)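 EUCAST broth microdilution in LB broth. Inoculum prepared by direct colony suspension from 20–24 h LB agar (E. coli DH10β) or 5% sheep blood BHI agar (MRSA USA300) growth. Final inoculum 2×10^4 CFU/mL, 18–20 h aerobic at 37 °C, growth read on a plate reader, at least duplicate.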

Staphylococcus aureus [4] = assay: Bactericidal activity against methicillin-resistant Staphylococcus aureus USA300 after 18 to 20 hrs by microdilution method; format: functional; method in brief: as §2
Escherichia coli [5] = assay: Antibacterial activity against Escherichia coli DH10beta harboring pHuLUC3 after 18 to 20 hrs by microdilution method; format: functional; method in brief: as §2
Escherichia coli [6] = assay: Bactericidal activity against Escherichia coli DH10beta harboring pHuLUC3 after 18 to 20 hrs by microdilution method; format: functional; method in brief: as §2
Saccharomyces cerevisiae = assay: Antibacterial activity against Saccharomyces cerevisiae after 18 to 20 hrs by microdilution method
Method in brief: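 Microdilution in YEP broth against wild-type yeast grown on YEP agar. Final inoculum 1×10^5 CFU/mL. Read after 18–20 h aerobic incubation at 30 °C on plate reader, at least one duplicate.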

Staphylococcus aureus [7] = assay: Induction of membrane integrity impairment in Staphylococcus aureus USA300 assessed as cells with intact membrane at 8 ug/ml measured after 30 mins by Baclight assay relative to control; format: functional
Method in brief: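 LIVE/DEAD BacLight fluorescence assay. Live cells in 0.85% NaCl at OD600 0.2 were exposed to compound in DMSO for 30 min at 37 °C. Dye was then added and incubated 15 min in the dark at room temperature. Fluorescence read at ex 485 nm, em 530/630 nm. Intact membrane % came from a live/dead (isopropanol-killed) standard curve, at least triplicate, mean±SD.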

Staphylococcus aureus [8] = assay: Antibacterial activity against methicillin-resistant Staphylococcus aureus 1653 after 18 to 20 hrs by broth microdilution method; format: functional
Method in brief: (§3)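 EUCAST broth microdilution in LB broth. Inoculum from 20–24 h colonies on 5% sheep blood BHI agar, final 3×10^4 CFU/mL, 18–20 h aerobic at 37 °C, plate reader, at least duplicate.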

Staphylococcus aureus [9] = assay: Bactericidal activity against methicillin-resistant Staphylococcus aureus 1653 after 18 to 20 hrs by broth microdilution method; format: functional; method in brief: as §3
Streptococcus pneumoniae [10] = assay: Antibacterial activity against Streptococcus pneumoniae R6 after 18 to 20 hrs by broth microdilution method; format: functional
Method in brief: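 Broth microdilution per EUCAST in BHI broth. Inoculum from colonies on BHI agar with 5% sheep blood, final 5×10^4 CFU/mL. Read after 18–20 h anaerobic incubation at 37 °C.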

Streptococcus pneumoniae [11] = assay: Bactericidal activity against Streptococcus pneumoniae R6 after 18 to 20 hrs by broth microdilution method; format: functional
Bacillus subtilis [12] = assay: Antibacterial activity against Bacillus subtilis ATCC 6051 after 18 to 20 hrs by broth microdilution method; format: functional
Method in brief: (§4)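 Broth microdilution per EUCAST in LB broth. Inoculum from 20–24 h colonies by CLSI direct colony suspension (LB agar for E. coli), final 2×10^4 CFU/mL. Read after 18–20 h aerobic incubation at 37 °C on plate reader, at least one duplicate.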

Bacillus subtilis [13] = assay: Bactericidal activity against Bacillus subtilis ATCC 6051 after 18 to 20 hrs by broth microdilution method; format: functional
Enterococcus faecalis [14] = assay: Antibacterial activity against vancomycin resistant Enterococcus faecalis 501 after 18 to 20 hrs by broth microdilution method; format: functional
Method in brief: (§5)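 EUCAST microdilution in BHI broth. Inoculum from 20–24 h colonies on 5% sheep blood BHI agar, final 3×10^4 CFU/mL, 18–20 h aerobic at 37 °C, plate reader, at least duplicate.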

Enterococcus faecalis [15] = assay: Bactericidal activity against vancomycin resistant Enterococcus faecalis 501 after 18 to 20 hrs by broth microdilution method; format: functional; method in brief: as §5
Pseudomonas aeruginosa [16] = assay: Antibacterial activity against Pseudomonas aeruginosa PA0001 after 18 to 20 hrs by broth microdilution method; format: functional
Method in brief: (§6)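 EUCAST broth microdilution in LB broth. Inoculum from 20–24 h LB agar colonies (CLSI direct colony suspension), final 3×10^4 CFU/mL. Aerobic incubation 18–20 h at 37 °C, plate-reader read-out, at least one duplicate.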

Pseudomonas aeruginosa [17] = assay: Antibacterial activity against Pseudomonas aeruginosa ATCC 27853 after 18 to 20 hrs by broth microdilution method; format: functional; method in brief: as §6
Klebsiella pneumoniae [18] = assay: Antibacterial activity against Klebsiella pneumoniae ATCC 13882 after 18 to 20 hrs by broth microdilution method; format: functional
Method in brief: (§7)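 Broth microdilution per EUCAST in TSB broth. Inoculum prepared by CLSI direct colony suspension from 20–24 h TSA colonies, final 3×10^4 CFU/mL. Aerobic incubation for 18–20 h at 37 °C, growth read on plate reader, at least one duplicate.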

Klebsiella pneumoniae [19] = assay: Antibacterial activity against Klebsiella pneumoniae ATCC 700603 after 18 to 20 hrs by broth microdilution method; format: functional; method in brief: as §7
Acinetobacter baumannii [20] = assay: Antibacterial activity against Acinetobacter baumannii ATCC 19606 after 18 to 20 hrs by broth microdilution method; format: functional; settings: ATCC 19606 = CIP 70.34 = JCM 6841; method in brief: as §7
Acinetobacter baumannii [21] = assay: Antibacterial activity against Acinetobacter baumannii ATCC BAA-1605 after 18 to 20 hrs by broth microdilution method; format: functional; method in brief: as §7
[22] = Solubility of the compound in water; format: physicochemical; settings: buffer
[23] = Stability of the compound in water; format: physicochemical; settings: buffer
[24] = Stability of the compound in organic solvent; format: physicochemical
[25] = Stability of the compound in solid state; format: physicochemical
Escherichia coli [26] = assay: Antibacterial activity against Escherichia coli D22 after 18 to 20 hrs by microdilution method; format: functional; method in brief: as §4
Escherichia coli [27] = assay: Bactericidal activity against Escherichia coli D22 after 18 to 20 hrs by microdilution method; format: functional
Escherichia coli [28] = assay: Antibacterial activity against N43 CGSC 5583 knock out Escherichia coli after 18 to 20 hrs by microdilution method; format: functional; method in brief: as §4
[29] = Stability in PBS buffer at pH 7.4 by TLC method; format: physicochemical
[30] = Stability in PBS buffer at pH 7.4 NMR method; format: physicochemical
[31] = Stability in pH 7.4 DMSOd6/PBS buffer assessed as glutathione reactivity incubated for 24 hrs by 1H NMR spectroscopic method; format: physicochemical; settings: pH 7.4, 24 h
Method in brief: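 Equimolar reduced glutathione and compound were incubated at room temperature in DMSO-d6/phosphate buffer pH 7.4 (1:1, v/v). The mixture was monitored by NMR.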

SMILES: O=C(CCl)N(/N=N/c1ccc([N+](=O)[O-])cc1C(F)(F)F)c1ccc([N+](=O)[O-])cc1C(F)(F)F
- MIC [1]: 32 µg/mL (≈ 64 µM)
- MBC [2]: > 128 µg/mL
- MIC (Staphylococcus aureus [3]): 2 µg/mL (≈ 4 µM)
- MBC (Staphylococcus aureus [4]): 2 µg/mL (≈ 4 µM)
- MIC (Escherichia coli [5]): 128 µg/mL (≈ 256 µM)
- MBC (Escherichia coli [6]): > 128 µg/mL
- MIC (Saccharomyces cerevisiae): > 128 µg/mL
- Activity (Staphylococcus aureus [7]): 100%
- MIC (Staphylococcus aureus [8]): 0.03 µg/mL (≈ 0.06 µM)
- MBC (Staphylococcus aureus [9]): 0.5 µg/mL (≈ 1 µM)
- MIC (Streptococcus pneumoniae [10]): 0.0312 µg/mL (≈ 0.0625 µM)
- MBC (Streptococcus pneumoniae [11]): 0.125 µg/mL (≈ 0.25 µM)
- MIC (Bacillus subtilis [12]): 0.0312 µg/mL (≈ 0.0625 µM)
- MBC (Bacillus subtilis [13]): 4 µg/mL (≈ 8 µM)
- MIC (Enterococcus faecalis [14]): 1 µg/mL (≈ 2 µM)
- MBC (Enterococcus faecalis [15]): > 128 µg/mL
- MIC (Pseudomonas aeruginosa [16]): > 128 µg/mL
- MIC (Pseudomonas aeruginosa [17]): > 128 µg/mL
- MIC (Klebsiella pneumoniae [18]): > 128 µg/mL
- MIC (Klebsiella pneumoniae [19]): > 128 µg/mL
- MIC (Acinetobacter baumannii [20]): > 128 µg/mL
- MIC (Acinetobacter baumannii [21]): > 128 µg/mL
- solubility [22]: Soluble
- Stability [23]: Stable
- Stability [24]: Stable
- Stability [25]: Stable
- MIC (Escherichia coli [26]): 0.5 µg/mL (≈ 1 µM)
- MBC (Escherichia coli [27]): 16 µg/mL (≈ 32 µM)
- MIC (Escherichia coli [28]): > 128 µg/mL

SMILES: O=[N+]([O-])c1ccc(/N=N/Nc2ccc([N+](=O)[O-])cc2C(F)(F)F)c(C(F)(F)F)c1
- Stability [29]: Stable
- Stability [30]: Stable

SMILES: O=[N+]([O-])c1ccc(/N=N/[N-]c2ccc([N+](=O)[O-])cc2C(F)(F)F)c(C(F)(F)F)c1.[K+]
- solubility [22]: Soluble
- Stability [23]: Stable
- Stability [24]: Stable
- Stability [25]: Stable
- Stability [31]: Stable
- Stability [29]: Stable
- Stability [30]: Stable
